Test results taken from ChEMBL document CHEMBL4513216, “Probing the Open Global Health Chemical Diversity Library for Multistage-Active Starting Points for Next-Generation Antimalarials” (ACS Infect Dis, 2020).

Experiment: Toxicity liver stage against HepG2, at 10uM
Format: cell-based
Design: test concentration 10 uM, cell line HepG2-A16-CD81EGFP
Conditions: human, HepG2-A16-CD81EGFP cells; read-out: INHIBITION
Outline: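 Uninfected HepG2-A16-CD81EGFP cells, 3 × 10^3 per well, 1536-well, plated on prespotted compound at 10 μM final, parasite-free screening media added to match infected plates; puromycin 10 μM positive, DMSO 0.5% negative; run in parallel with 48 h PbLuc assay at 37 °C, 5% CO2; viability by CellTiter-Glo luminescence, normalized to controls.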

Compound	cytotoxicity at 10 µM [%]
Cc1nc(CN2CCO[C@@H]3CN(Cc4ccccn4)CC[C@@H]3C2)cs1	7.02
N#Cc1cccc(NS(=O)(=O)c2ccc(C(=O)O)cc2F)c1	-3.67
COc1ncccc1CNCc1c(C(C)C)nn(C)c1OC	-1.68
Cc1ccc(F)c(CNc2ccn(CCC(N)=O)n2)c1	-4.75
O=C(c1cccnc1)N1C[C@H]2CC[C@@H](C1)N(Cc1cc(F)ccc1F)C2	-10.2
COCCNC(=O)Cn1cc2c(n1)c(C)nn2C	4.6
CC(=O)N1CC(=O)N(c2cccnc2)CC12CCN(Cc1nccs1)C2 (stereo unspecified)	6.85
CC(=O)N(Cc1ncc(C(C)C)o1)C1CCN(Cc2cc(C)on2)C1 (stereo unspecified)	-6.78
Cc1cc(-c2cnc(N3CCNC(=O)C3)nc2-c2cccnc2C)on1	-6.9
Cc1cn2c(n1)CCC(NC(=O)CCOc1ccccc1F)C2 (stereo unspecified)	5.27
CCn1cc(C(=O)NCc2csc(Br)c2)cn1	4.84
C=C(C)CN(CC)Cc1nc(CC)no1	12.6
Cc1nc(-c2ccccc2)c(C(=O)N2CCC3(CC(=O)NC3=O)C2)s1 (stereo unspecified)	-3.89
CCc1ncc(C(=O)N2CCN(C(=O)COc3ccccc3)CC2)cn1	-12.8
CC(Cn1cccn1)NC(=O)NCc1ccoc1 (stereo unspecified)	8.59
CC(C)C(=O)N1CCCC(c2cc(C(F)F)n3ncnc3n2)C1 (stereo unspecified)	1.18
CCn1cc2c(n1)CN(S(=O)(=O)c1ccc(C)cc1)CC2COC (stereo unspecified)	5.77
O=C1NCC2(CCCN(C(=O)Nc3ccc4occc4c3)CC2)O1 (stereo unspecified)	2.09
Cc1csc(CNC(=O)NCC(O)c2ccccc2)n1 (stereo unspecified)	2.26
Cc1noc(C)c1-c1ccc(C2CCCN2C(=O)c2cccnc2)nc1 (stereo unspecified)	4.7
COCC1c2c(cnn2C)CCN1Cc1cccc(C)c1 (stereo unspecified)	0.951
O=C(Cc1ccc2c(c1)CCO2)Nc1ccc(-n2cncn2)nc1	3.62
COCCN1CCC(c2cncc(N(C)C)n2)CC1	-25.5

Compound	cytotoxicity at 10 µM [%]
CCOc1cc(N2CCN(C(=O)c3ccc(OC)cc3)CC2)nc(C)n1	-10.2
c1ccc2c(Cc3nnc([C@H]4CCNC4)o3)c[nH]c2c1	-0.762
Cc1nc(CN2CCCC(N(C)Cc3nccn3C)C2)no1 (stereo unspecified)	-16.8
Cc1cc(C)n(CCNCc2cc(-c3ccccc3)c[nH]c2=O)n1	-2.47
COCCN1CCC(NC(=O)Cn2cc(C)c3ccccc32)CC1	-0.869
CC(C)(C)NC(=O)CNc1ccc(Br)cn1	-2.81
Cc1oc(C(=O)Nc2cccc(Cl)c2C)cc1S(N)(=O)=O	7.46
O=C(c1cn(CCN2CCCCC2)nn1)N1CCCCO1	-4.55
O=C(CCNc1ncccn1)NCc1ccc(Br)s1	6.72
CCn1cc(CN2CCC3(CC2)c2ccccc2CC3O)cn1 (stereo unspecified)	5.54
COCc1c(C(=O)NC2CCCC2)nnn1-c1ccc(C)cc1	5.97
CC(C)(C)c1cn(C2CCN(C3CCSC3)CC2)nn1 (stereo unspecified)	-3.99
Cc1ccc(-c2nnc(CN3CCCC(O)(CO)CC3)o2)n1C (stereo unspecified)	-2.4
O=C(NCC1(O)CCC1)c1c(O)cc(F)cc1F	6.22
CC(=O)N1[C@H](CN(C)C)C[C@@H]2CN(C(=O)c3cncc(C)c3)CC[C@@H]21	3.76
Cc1ccc(C(=O)NC2CC2)c(-n2cnnn2)c1C	-2.27
O=C1NCCO[C@H]2CN(C(=O)CCc3ccccc3Cl)CC[C@@H]12	1.96
O=C1NC2(CCCN(C(=O)CCn3cccn3)C2)Oc2ccccc21 (stereo unspecified)	-6.19
COCCN1CCC(c2cncc(-c3ccccc3C)n2)CC1	-15.1
Cc1cccc(C(=O)N2Cc3ccccc3C3(CCN(C)CC3)C2)n1	-73.5
O[C@@]1(c2ccccn2)CC[C@H]2CN(Cc3cccc(Cl)c3Cl)C[C@H]21	0.256
O=C(c1ccccc1F)N1C[C@@H]2COC[C@]2(COCc2cccnc2)C1	6.27
Cc1nc(N2CCCCC2)ncc1C(=O)N1CC(C)(C)[C@@](C)(O)C1	1.41

Compound	cytotoxicity at 10 µM [%]
COc1ccc(C2Nc3ccccc3C3=NCCCN32)cc1OC (stereo unspecified)	6.05
COc1ccccc1C1(O)CCCN(C(=O)c2cnc(SC)nc2)C1 (stereo unspecified)	7.27
Cc1noc(C(C)N2CCN(Cc3noc(C4CC4)n3)CC2)n1 (stereo unspecified)	0.973
CCN1CCNC(=O)C12CCN(S(=O)(=O)c1ccc(OC)cc1)CC2	0.699
Cc1ccc(C(=O)NCCS(=O)(=O)N2CCSCC2)o1	6.13
O=C(NC1CC1)c1cc2c(s1)CCN2C(=O)C1CC1	6.17
CS(=O)(=O)N1CCCC12CCCN(S(=O)(=O)c1cc(F)cc(F)c1)C2 (stereo unspecified)	10.9
COc1cc(C)nc(N2CCN(C(C)c3nc(C4CC4)no3)CC2)n1 (stereo unspecified)	1.46
O=C(Cc1ccsc1)N1CCn2cc(CN3CCCC3)nc2C1	-14.2
CC(=O)N1C[C@H]2CC[C@@H](C1)N(Cc1ccc(Cn3cccn3)cc1)C2	0.0531
Cc1ccc(-c2nc(CN3CCOC(c4ccccc4)C3)cs2)o1 (stereo unspecified)	-8.11
Cc1noc(C(C)Nc2ccc(N3CCOCC3)cc2C)n1 (stereo unspecified)	-3.92
CCN(Cc1ccc2c(c1)OCO2)c1ncc(S(N)(=O)=O)s1	8.14
O=C(NC1CC(F)(F)C1)[C@]12COC[C@H]1CN(Cc1ccccc1)C2	-108
COCCN1C(=O)CCC12CCCN(C(=O)NC(C)C)CC2 (stereo unspecified)	1.32
CC(NCCn1cccn1)c1ccccc1Cl (stereo unspecified)	-5.03
CCc1noc(C(C)Sc2nnc(C3CC3)n2CC(N)=O)n1 (stereo unspecified)	-148
CCCn1ncc(C(=O)NCCc2[nH]nc3c2CCCC3)c1C	-6.63
CN(CCC(O)c1ccccc1)c1cc(N2CCOCC2)ncn1 (stereo unspecified)	-148
CN1C(=O)CO[C@H](c2ccc(NC(=O)Cc3cccs3)cc2)[C@H]1CO	0.931
CN(C)c1ccccc1C(=O)N1CCCC(c2cccc(C(=O)O)c2)C1 (stereo unspecified)	-6.11
Cc1cc(NCCNS(=O)(=O)c2cn(C)nc2C)c2ccccc2n1	1.78
CC1CCN(C(=O)c2cn(-c3ccc(C(F)(F)F)cn3)nn2)CC1	-53.1

Compound	cytotoxicity at 10 µM [%]
CC(C)Oc1ncccc1CNC(=O)N1CCC(C(N)=O)C1 (stereo unspecified)	-6.08
COc1ccc(C(C)Nc2ncc(C(N)=O)cc2Cl)cc1F (stereo unspecified)	5.37
Cn1nc2c(cc1=O)CN(Cc1nc(-c3ccsc3)no1)CC2	-2.21
Cc1cc(=O)n2c3c(cc(S(=O)(=O)NC4CC4)cc13)CCC2	-32.3
Cc1noc(C)c1CN1CC[C@H]2OCC[C@@H](C(=O)NCC3CC3)[C@H]2C1	1.27
CCN1CC(=O)NCC12CCN(C(=O)c1ccco1)C2 (stereo unspecified)	-2.86
CC(NCC1CCN(CCO)CC1)c1ccc(F)c(Cl)c1 (stereo unspecified)	-9.04
CCOc1ccccc1-n1c(C2CCC2)n[nH]c1=O	4.18
CC(C)c1nnc(CN2CCCC3(CC2)CN(C)C(=O)O3)o1 (stereo unspecified)	-1.52
CC(C(=O)NC1CC1)N1CCN(Cc2ccn(C)c(=O)c2)CC1 (stereo unspecified)	-5.57
CCc1c(C)nc(SCc2ccccn2)[nH]c1=O	9.56
CCn1cc(CNCCNc2ncc(Cl)cc2Cl)cn1	-4.27
Cc1cc(-c2ccccc2C(=O)O)nc(C2CCCCN2C)n1 (stereo unspecified)	-0.168
Cc1oc(-c2nc(C#N)c(NC(C)C)o2)cc1S(=O)(=O)N1CCCC1	5.61
CCCn1nccc1NC(=O)c1ccc(Cl)c(N2CCNC2=O)c1	-5.07
CCC(C)NC(=O)Nc1cccc(OCC#N)c1 (stereo unspecified)	-0.146
Cc1cnc(N2CC[C@@H]3CN(Cc4ccncc4)CCO[C@@H]3C2)nc1	3.23
Cc1csc2c(=O)n(CCN3CCNCC3)cnc12	-3.5
COc1ccc(C)cc1-c1[nH]c2ccccc2c1C(=O)O	0.806
CNc1nc(CNC(=O)Nc2ccccc2C(F)(F)F)cs1	-0.896
O=C(NCCc1nccs1)[C@H](c1ccccc1)n1cnnn1	-0.607
CCOCC1CN(S(=O)(=O)CC)Cc2nn(C)cc21 (stereo unspecified)	-111
CCn1ccnc1CNCc1ccc(C)cc1OC(C)(C)C	1.03

Compound	cytotoxicity at 10 µM [%]
Cc1noc(NC(=O)CCNC(=O)c2ccc(Br)cc2)n1	0.449
COC(=O)N1CCC(CNS(=O)(=O)c2cnn(C)c2)CC1	-9.03
Cc1noc(C)c1CN(C)C(=O)c1ccc(C(F)(F)F)nc1	-10
COc1ccc2c(c1)C(=O)N(C)C1(CCN(CC=C(C)C)CC1)N2	3.31
CC(=O)NCc1nn(C)c2c1CN(Cc1ccsc1)C2	-144
CN1CC2(CCCN(Cc3cccc(CCN)c3)C2)OC1=O (stereo unspecified)	20
Cc1nc(-c2ccsc2)ccc1C(=O)N1CCn2c(C)nnc2C1	-7.83
Cc1cc2nc(C(C)C)cc(NCCNc3ncccc3C)n2n1	16.9
CN1CCN(Cc2ccccc2Oc2cncc(C(N)=O)n2)CC1	-4.89
CCc1nnc(SC2CCCN(c3cccc(F)c3)C2=O)n1C (stereo unspecified)	7.17
Cc1nc(N(C)C)ncc1C(=O)NCCc1csc(-c2cnccn2)n1	-5
CCc1nc(CN2CCCN(C(=O)C(C)COC)CC2)cs1 (stereo unspecified)	-0.884
COCCNc1ncc(-c2cccc(F)c2)c(-c2nccn2C)n1	13.4
O=C(NCC1CCOC1)N1CCN(Cc2ccc3c(c2)CCO3)CC1 (stereo unspecified)	-4.2
COc1cc(CNCc2ccc(NC(=O)NC(C)C)cc2)cc(OC)c1	0.347
COC(=O)CNC(=O)C1(NC(=O)c2ccc3[nH]ncc3c2)CCCC1	-2.23
CCc1nc(CN(C(C)=O)C2CCN(CCc3cccs3)C2)no1 (stereo unspecified)	-4.62
Cc1c(F)cccc1S(=O)(=O)NC(C)(C)CN	0.926
COCCO[C@H]1CCN(c2cc(OC)ncn2)[C@H]1Cc1ccncc1	-146
